Series [1] can be described thus: Selectivity index, ratio of IC50 for cytotoxicity against mouse L929 cells to MIC for antibacterial activity against clinically isolated Methicillin-resistant Staphylococcus aureus. Format: toxicity, cell-based. Conditions: read-out: Selectivity Index.
In series [2] the test system is Staphylococcus aureus. The experiment in a line: Disruption of biofilms against 48 hrs preformed Methicillin-resistant Staphylococcus aureus assessed as eradication of biofilms measured after 24 hrs by crystal violet staining method. Format: functional. Put shortly:
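MRSA (1 × 10^5 CFU mL−1, diluted 1:100) grown 48 h at 37 °C in tryptone soy broth with 3% glucose. […] Saline wash, 95% ethanol fixation 30 min, 0.1% crystal violet 30 min at 25 °C, elution with 95% ethanol, OD 545 nm. MBEC determined. Triplicate.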

A short description of series [3]: Toxicity against Galleria mellonella assessed as visible injury at 20 mg/kg measured every 12 hrs for 120 hrs. The class given is organism-based. The following applies: in vivo. Put shortly: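 Uninfected Galleria mellonella larvae (0.2–0.4 g, ten per group) given 20 mg kg−1 compound, alongside untreated, PBS and PBS + 2% DMSO vehicle controls; held at 37 °C and checked every 12 h for 120 h. Larvae that turned black and gave no response to stimulus counted dead; percentage survival recorded.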

Series [4] relates to Staphylococcus aureus. Description: Antibacterial activity against Methicillin-resistant Staphylococcus aureus infected in Galleria mellonella assessed as larva's survial rate at 2.5 mg/kg measured after 24 to 48 hrs. The class given is functional. The following applies: time 24-48 hrs. Put shortly: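 Galleria mellonella larvae (0.2–0.4 g, 10 per group) injected in the last proleg with MRSA at 5 × 10^8 ± 0.2 cells per larva, then given 2.5, 5 or 10 mg kg−1. Controls: untreated, PBS, and PBS + 2% DMSO vehicle. Held at 37 °C and checked every 12 h; larvae that were black and unresponsive counted dead. Bacterial burden by CFU at 0, 24 and 48 h.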

The test system of series [5] is Staphylococcus aureus. Description: Anti-biofilm activity against Methicillin-resistant Staphylococcus aureus assessed as interruption in well organized and aggregated biofilm at 1/2 to 2X MIC measured after 48 hrs by scanning electron microscopy. Format: functional, organism-based.
Series [6] deals with Staphylococcus aureus. The experiment in a line: Anti-biofilm activity against Methicillin-resistant Staphylococcus aureus assessed as reduction in integrated density of biofilms at 1/2 to 2XMIC measured after 48 hrs by Syto-9 staining based fluorescence microscopy. The class given is functional, organism-based. Put shortly:
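After PBS washes, stained with SYTO-9 ([…]) 15 min at 25 °C and imaged by fluorescence microscopy (excitation 480 nm). Integrated density quantified from images. Triplicate, mean ± SD.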

For series [7], the system named is Staphylococcus aureus. Description: Anti-biofilm activity against Methicillin-resistant Staphylococcus aureus assessed as mean thickness of biofilm at 1/2XMIC measured after 48 hrs by crystal violet staining based phase contrast microscopy (reference value: 15.03+/-1.63 um). The class given is functional.
Series [8] deals with Klebsiella pneumoniae. The experiment in a line: Antibacterial activity against clinically isolated Klebsiella pneumoniae RBRJ024 assessed as inhibition of bacterial growth at 50 uM measured after 48 hrs by agar well diffusion method. Format: functional. The following applies: read-out: IZ.
Series [9] can be described thus: Toxicity against Galleria mellonella assessed as survival rate of larva at 20 mg/kg measured every 12 hrs for 120 hrs. Format: organism-based. Conditions: in vivo. Put shortly:
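Uninfected Galleria mellonella larvae (0.2–0.4 g, 10 per group) given 20 mg kg−1. Controls: untreated, PBS, and PBS + 2% DMSO vehicle. Held at 37 °C and monitored every 12 h for 120 h; larvae that were black and unresponsive counted dead. Percentage survival plotted.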

For a further series, the system named is Escherichia coli. Description: Antibacterial activity against clinically isolated Escherichia coli RBRJ013 assessed as inhibition of bacterial growth at 50 uM measured after 48 hrs by agar well diffusion method. The following applies: read-out: IZ. The class given is functional. (Agar diffusion results depend on both activity and mobility in agar.)
Series [10] concerns Staphylococcus aureus. Description: Anti-biofilm activity against Methicillin-resistant Staphylococcus aureus assessed as biofilm substrate coverage at 1/2XMIC measured after 48 hrs by crystal violet staining based phase contrast microscopy (reference value: 81.43+/-3.57%). The class given is functional.
The test system of series [11] is Staphylococcus aureus. Description: Anti-biofilm activity against Methicillin-resistant Staphylococcus aureus assessed as reduction in biofilm formation at 2XMIC measured after 48 hrs by crystal violet staining based analysis. Format: functional. Put shortly: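 Non-adherent cells washed off with water, stained with 0.5% crystal violet 30 min at 25 °C, dye eluted with 95% ethanol, OD 545 nm. Reported as % reduction versus untreated control. Triplicate.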

The test system of a further series is Galleria mellonella. Description: Modulation of immune response in MRSA-infected Galleria mellonella systemic infection model assessed as reduction in haemocytes in larva's circulating lymph at 10 mg/kg measured after 24 to 48 hrs by fluorescent microscopic analysis. The class given is functional, organism-based. Conditions: time 24-48 hrs. Put shortly:
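Galleria mellonella larvae (0.2–0.4 g, ten per group) injected in the last proleg with MRSA, 5 × 10^8 cells per larva, then given 10 mg kg−1 compound; kept at 37 °C. Hemolymph collected on ice at 24 and 48 h post inoculation, diluted in PBS, counted with an automated cell counter and viewed with trypan blue (0.1%) under a fluorescent microscope.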

Series [12] relates to Staphylococcus aureus. Description: Bacteriostatic activity against Methicillin-resistant Staphylococcus aureus assessed as reduction in colony formation units at 1/2XMIC measured after 48 hrs by time-kill assay. The class given is functional, organism-based. Put shortly:
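Samples taken at 1, 2, 4, 8, 12, 24 and 48 h, diluted in 0.9% saline and plated on Mueller Hinton agar (48 h, 37 °C). CFU counted and log10 CFU mL−1 plotted against time. Triplicate.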

The subject of series [13] is Klebsiella pneumoniae. The experiment in a line: Antibacterial activity against Klebsiella pneumoniae MTCC 109 assessed as inhibition of bacterial growth at 50 uM measured after 48 hrs by agar well diffusion method. Format: functional. The following applies: read-out: IZ.
In series [14] the test system is Staphylococcus aureus. Description: Antibacterial activity against Staphylococcus aureus MTCC 740 assessed as inhibition of bacterial growth measured after 48 hrs by broth microdilution method. The class given is functional.
Series [15] concerns Staphylococcus aureus. Description: Antibacterial activity against clinically isolated Staphylococcus aureus RBRJ010 assessed as inhibition of bacterial growth at 50 uM measured after 48 hrs by agar well diffusion method. The class given is functional. The following applies: read-out: IZ.
In series [16] the test system is Staphylococcus aureus. Description: Antibacterial activity against clinically isolated Staphylococcus aureus RBRJ010 assessed as inhibition of bacterial growth measured after 48 hrs by broth microdilution method. The class given is functional.
Series [17] concerns Staphylococcus epidermidis. The experiment in a line: Antibacterial activity against Staphylococcus epidermidis MTCC 435 assessed as inhibition of bacterial growth at 50 uM measured after 48 hrs by agar well diffusion method. The class given is functional. Conditions: read-out: IZ.
The subject of series [18] is Staphylococcus aureus. Description: Bactericidal activity against clinically isolated Staphylococcus aureus RBRJ010 assessed as inhibition of bacterial growth measured after 48 hrs by agar plate method. Format: functional. Put shortly: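 MBC: 10 μL from wells showing no INT colour change after broth microdilution subcultured on drug-free Mueller Hinton agar, 48 h at 37 °C aerobically; lowest concentration with no visible growth taken as MBC (μM). Triplicate.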

The test system of series [19] is Klebsiella pneumoniae. Description: Antibacterial activity against clinically isolated Klebsiella pneumoniae RBRJ019 assessed as inhibition of bacterial growth at 50 uM measured after 48 hrs by agar well diffusion method. Format: functional. Conditions: read-out: IZ.
Series [20] relates to Staphylococcus aureus. Description: Anti-biofilm activity against Methicillin-resistant Staphylococcus aureus assessed as biofilm volume/area at 2XMIC measured after 48 hrs by crystal violet staining based phase contrast microscopy (reference value: 18.37 +/-1.14 um3/um2). Format: functional.
For a further series, the system named is Enterococcus faecalis. Description: Antibacterial activity against Enterococcus faecalis MTCC 439 assessed as inhibition of bacterial growth at 50 uM measured after 48 hrs by agar well diffusion method. Format: functional. Conditions: read-out: IZ.
In series [21] the test system is Staphylococcus aureus. Description: Antibacterial activity against Methicillin-resistant Staphylococcus aureus ATCC 33591 assessed as inhibition of bacterial growth measured after 48 hrs by broth microdilution method. The class given is functional. For orientation: Dilution methods test growth across graded concentrations, often in twofold steps.

Values after ≈ are worked out from the molar mass of the structure shown. Active and inactive are the calls of the source. The calls are words filed in the database; no cut-off is given here.

In general, MIC refers to the lowest concentration that inhibits growth of the organism. In general, MBC refers to the lowest tested concentration that kills the bacteria rather than only halting them. With `Cc1ccc(C(C)C)c(OCc2cn(CCCN3C(=O)C(=O)c4ccccc43)nn2)c1`, in [1], the selectivity ratio came to 65. Also, the MBEC in the series with Staphylococcus aureus [2] was found to be 7.8 µM. Also, the Activity entry in [3] was “Non-Toxic”; in the series on Staphylococcus aureus [4], 80%; in the series with Staphylococcus aureus [7], 2.97 um; in the series on Staphylococcus aureus [10], 19.12%; with Staphylococcus aureus [20] it was 0.69 um3/um2. Also, the outcome in the series on Staphylococcus aureus [5], in the series on Staphylococcus aureus [6], in the series on Galleria mellonella and in the series with Staphylococcus aureus [12] was Active. Further, the zone of inhibition at 50 µM in the series with Klebsiella pneumoniae [8] was found to be 21.2 mm; with Escherichia coli, 20.3 mm; in the series with Klebsiella pneumoniae [13], 21.4 mm; in the series with Staphylococcus aureus [15] it was 27.1 mm; in series [17], 25.5 mm; with Klebsiella pneumoniae [19], 20.2 mm. Besides, in the series with Enterococcus faecalis, the zone of inhibition at 50 µM was 18.5 mm. For the same compound, the survival at 120 h in [9] worked out at 90%. For the same compound, the “inhibition (INH)” value in the series with Staphylococcus aureus [11] was 96.21%. Further, the MIC in the series with Staphylococcus aureus [14] turned out to be 1.9 µM (≈ 0.795 µg/mL); in the series on Staphylococcus aureus [16], 1.9 µM (≈ 0.795 µg/mL); in the series on Staphylococcus aureus [21], 3.9 µM (≈ 1.63 µg/mL). The minimum bactericidal concentration (MBC) in the series on Staphylococcus aureus [18] worked out at 3.9 µM (≈ 1.63 µg/mL).

For the origin of these results see ChEMBL document CHEMBL5357047, “The development of thymol-isatin hybrids as broad-spectrum antibacterial agents with potent anti-MRSA activity” (RSC Med Chem, 2024).
